According to ChEMBL document CHEMBL1148485, “Synthesis and biological evaluation of new selective cytotoxic cyclolignans derived from podophyllotoxin” (J Med Chem, 2004):

Legend:
A549 = assay: In vitro cytotoxicity against A-549 (human lung carcinoma) cell line.; format: functional, cell-based; details: Homo sapiens, A549
HeLa [1] = assay: Tested for effect of compound on Sub-G1 cell cycle phase and apoptosis in HeLa cells at a dose of 10E-6 for 48 hr; format: functional, Homo sapiens
How it was run: (§1)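 HeLa cells grown in DMEM with 10% heat-inactivated FCS, 2 mM L-glutamine, penicillin and gentamicin at 37 °C, 5% CO2. Exposed to compound at 10^-6 to 10^-8 M for 24, 48 or 72 h, untreated controls run in parallel. (3-5) × 10^5 cells fixed overnight in 70% ethanol at 4 °C, then RNase A plus propidium iodide. Phase fractions measured by flow cytometry, with sub-G1 (hypodiploid) cells counted as apoptotic. Three independent experiments.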

HeLa [2] = assay: Tested for effect of compound on S cell cycle phase and apoptosis in HeLa cells at a dose of 10E-7 for 24 hr; format: functional, Homo sapiens; how it was run: as §1
HeLa [3] = assay: Tested for effect of compound on Sub-G1 cell cycle phase and apoptosis in HeLa cells at a dose of 10E-7 for 48 hr; format: functional, Homo sapiens; how it was run: as §1
HeLa [4] = assay: Tested for effect of compound on S cell cycle phase and apoptosis in HeLa cells at a dose of 10E-7 for 72 hr; format: functional, Homo sapiens; how it was run: as §1
HeLa [5] = assay: Tested for effect of compound on G0/G1 cell cycle phase and apoptosis in HeLa cells at a dose of 10E-6 for 72 hr; format: functional, Homo sapiens
How it was run: (§2)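 HeLa cells were grown in DMEM with 10% heat-inactivated FCS and 2 mM L-glutamine at 37 °C in 5% CO2. They were exposed to 10^-6 to 10^-8 M for 24, 48 or 72 h. Then (3-5)×10^5 cells were fixed overnight in 70% ethanol at 4 °C, PBS-washed, and given 1 mg/mL RNase A plus 20 µg/mL propidium iodide for 1 h at room temperature. DNA content was read by flow cytometry. Sub-G1 (hypodiploid) % counted as apoptotic. Untreated controls were run in parallel. Representative of three independent experiments.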

HeLa [6] = assay: Tested for effect of compound on G2/M cell cycle phase and apoptosis in HeLa cells at a dose of 10E-7 for 48 hr; format: functional, Homo sapiens; how it was run: as §1
P388 = assay: Tested in vitro for antineoplastic activity against P-388 (lymphoid neoplasm from DBA/2 mouse) tumor cell line; format: functional, cell-based
How it was run: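 P-388 cells seeded at 1 × 10^4 cells/well in MEM–10% FCS containing graded compound concentrations. Incubated 4 days at 37 °C, 10% CO2, 98% humidity. Inhibition scored by inverted microscopy against untreated controls, which were kept in exponential growth. Mean of duplicate wells.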

HeLa [7] = assay: Tested for effect of compound on G2/M cell cycle phase and apoptosis in HeLa cells at a dose of 10E-8 for 48 hr; format: functional, Homo sapiens; how it was run: as §1
HeLa [8] = assay: Tested for effect of compound on G0/G1 cell cycle phase and apoptosis in HeLa cells at a dose of 10E-8 for 24 hr; format: functional, Homo sapiens; how it was run: as §2
HeLa [9] = assay: Tested for effect of compound on Sub-G1 cell cycle phase and apoptosis in HeLa cells at a dose of 10E-6 for 72 hr; format: functional, Homo sapiens; how it was run: as §1
HeLa [10] = assay: Tested for effect of compound on G0/G1 cell cycle phase and apoptosis in HeLa cells at a dose of 10E-6 for 24 hr; format: functional, Homo sapiens; how it was run: as §2
HeLa [11] = assay: Tested for effect of compound on S cell cycle phase and apoptosis in HeLa cells at a dose of 10E-8 for 72 hr; format: functional, Homo sapiens; how it was run: as §1
HeLa [12] = assay: Tested for effect of compound on Sub-G1 cell cycle phase and apoptosis in HeLa cells at a dose of 10E-8 for 72 hr; format: functional, Homo sapiens; how it was run: as §1
HeLa [13] = assay: Tested for effect of compound on S cell cycle phase and apoptosis in HeLa cells at a dose of 10E-8 for 24 hr; format: functional, Homo sapiens; how it was run: as §1
HeLa [14] = assay: Tested for effect of compound on G2/M cell cycle phase and apoptosis in HeLa cells at a dose of 10E-8 for 24 hr; format: functional, Homo sapiens; how it was run: as §1
HeLa [15] = assay: Tested for effect of compound on G2/M cell cycle phase and apoptosis in HeLa cells at a dose of 10E-6 for 48 hr; format: functional, Homo sapiens; how it was run: as §2
HeLa [16] = assay: Tested for effect of compound on G2/M cell cycle phase and apoptosis in HeLa cells at a dose of 10E-7 for 72 hr; format: functional, Homo sapiens; how it was run: as §1
HeLa [17] = assay: Tested for effect of compound on G0/G1 cell cycle phase and apoptosis in HeLa cells at a dose of 10E-7 for 24 hr; format: functional, Homo sapiens; how it was run: as §2
HeLa [18] = assay: Tested for effect of compound on Sub-G1 cell cycle phase and apoptosis in HeLa cells at a dose of 10E-8 for 48 hr; format: functional, Homo sapiens; how it was run: as §1
[19] = Selectivity index is the ratio of IC50 of P-388 cell line to that of HT-29; format: functional
HeLa [20] = assay: Tested for effect of compound on Sub-G1 cell cycle phase and apoptosis in HeLa cells at a dose of 10E-7 for 24 hr; format: functional, Homo sapiens; how it was run: as §1
HeLa [21] = assay: Tested for effect of compound on S cell cycle phase and apoptosis in HeLa cells at a dose of 10E-6 for 72 hr; format: functional, Homo sapiens; how it was run: as §1
HeLa [22] = assay: Tested for effect of compound on G0/G1 cell cycle phase and apoptosis in HeLa cells at a dose of 10E-7 for 48 hr; format: functional, Homo sapiens; how it was run: as §2
HeLa [23] = assay: Tested for effect of compound on Sub-G1 cell cycle phase and apoptosis in HeLa cells at a dose of 10E-7 for 72 hr; format: functional, Homo sapiens; how it was run: as §1
HT-29 = assay: In vitro cytotoxicity against HT-29 (human colon carcinoma) cell line.; format: functional, cell-based; details: Homo sapiens, HT-29
HeLa [24] = assay: Tested for effect of compound on S cell cycle phase and apoptosis in HeLa cells at a dose of 10E-6 for 48 hr; format: functional, Homo sapiens; how it was run: as §1
HeLa [25] = assay: Tested for effect of compound on S cell cycle phase and apoptosis in HeLa cells at a dose of 10E-6 for 24 hr; format: functional, Homo sapiens; how it was run: as §1
HeLa [26] = assay: Tested for effect of compound on G0/G1 cell cycle phase and apoptosis in HeLa cells at a dose of 10E-6 for 48 hr; format: functional, Homo sapiens; how it was run: as §2
HeLa [27] = assay: Tested for effect of compound on G2/M cell cycle phase and apoptosis in HeLa cells at a dose of 10E-8 for 72 hr; format: functional, Homo sapiens; how it was run: as §1
HeLa [28] = assay: Tested for effect of compound on G2/M cell cycle phase and apoptosis in HeLa cells at a dose of 10E-6 for 24 hr; format: functional, Homo sapiens; how it was run: as §2
HeLa [29] = assay: Tested for effect of compound on G0/G1 cell cycle phase and apoptosis in HeLa cells at a dose of 10E-8 for 48 hr; format: functional, Homo sapiens; how it was run: as §2
HeLa [30] = assay: Tested for effect of compound on Sub-G1 cell cycle phase and apoptosis in HeLa cells at a dose of 10E-6 for 24 hr; format: functional, Homo sapiens; how it was run: as §1
HeLa [31] = assay: Tested for effect of compound on G2/M cell cycle phase and apoptosis in HeLa cells at a dose of 10E-7 for 24 hr; format: functional, Homo sapiens; how it was run: as §1
HeLa [32] = assay: Tested for effect of compound on G0/G1 cell cycle phase and apoptosis in HeLa cells at a dose of 10E-7 for 72 hr; format: functional, Homo sapiens; how it was run: as §2
HeLa [33] = assay: Tested for effect of compound on S cell cycle phase and apoptosis in HeLa cells at a dose of 10E-7 for 48 hr; format: functional, Homo sapiens; how it was run: as §1
SK-MEL-28 = assay: Tested in vitro for antineoplastic activity against MEL-28 (human melanoma) tumor cell line; format: functional, cell-based
How it was run: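 MEL-28 cells seeded at 2 × 10^4 cells/well in MEM–10% FCS containing graded compound concentrations. Incubated 4 days at 37 °C, 10% CO2, 98% humidity. Stained with crystal violet and inhibition judged against untreated controls, which were kept in exponential growth. Mean of duplicate wells.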

HeLa [34] = assay: Tested for effect of compound on Sub-G1 cell cycle phase and apoptosis in HeLa cells at a dose of 10E-8 for 24 hr; format: functional, Homo sapiens; how it was run: as §1
HeLa [35] = assay: Tested for effect of compound on G0/G1 cell cycle phase and apoptosis in HeLa cells at a dose of 10E-8 for 72 hr; format: functional, Homo sapiens; how it was run: as §2
HeLa [36] = assay: Tested for effect of compound on G2/M cell cycle phase and apoptosis in HeLa cells at a dose of 10E-6 for 72 hr; format: functional, Homo sapiens; how it was run: as §1
HeLa [37] = assay: Tested for effect of compound on S cell cycle phase and apoptosis in HeLa cells at a dose of 10E-8 for 48 hr; format: functional, Homo sapiens; how it was run: as §1

## CCn1nccc1/N=C/C1=Cc2cc3c(cc2C(c2cc(OC)c(OC)c(OC)c2)[C@@H]1C(=O)OC)OCO3 (some centres not stated)
A549
  IC50: 960 nM
HeLa [1]
  Activity: 23.8%
HeLa [2]
  Activity: 18.3%
HeLa [3]
  Activity: 1.9%
HeLa [4]
  Activity: 12.3%
HeLa [5]
  Activity: 31.3%
HeLa [6]
  Activity: 35.6%
P388
  IC50: 960 nM
HeLa [7]
  Activity: 28.2%
HeLa [8]
  Activity: 56.4%
HeLa [9]
  Activity: 39.6%
HeLa [10]
  Activity: 6.8%
HeLa [11]
  Activity: 12.2%
HeLa [12]
  Activity: 2.3%
HeLa [13]
  Activity: 18.2%
HeLa [14]
  Activity: 24.1%
HeLa [15]
  Activity: 49.4%
HeLa [16]
  Activity: 44.4%
HeLa [17]
  Activity: 55.6%
HeLa [18]
  Activity: 1.7%
[19]
  Selectivity index: 20
HeLa [20]
  Activity: 1.8%
HeLa [21]
  Activity: 8.1%
HeLa [22]
  Activity: 49.5%
HeLa [23]
  Activity: 5.6%
HT-29
  IC50: 48 nM
HeLa [24]
  Activity: 10.8%
HeLa [25]
  Activity: 9.6%
HeLa [26]
  Activity: 16%
HeLa [27]
  Activity: 25.4%
HeLa [28]
  Activity: 81.5%
HeLa [29]
  Activity: 56%
HeLa [30]
  Activity: 2.1%
HeLa [31]
  Activity: 24.3%
HeLa [32]
  Activity: 37.7%
HeLa [33]
  Activity: 13%
SK-MEL-28
  IC50: 960 nM
HeLa [34]
  Activity: 1.3%
HeLa [35]
  Activity: 60.1%
HeLa [36]
  Activity: 21%
HeLa [37]
  Activity: 14.1%

## COC(=O)[C@@H]1C(C=O)=Cc2cc3c(cc2[C@H]1c1cc(OC)c(OC)c(OC)c1)OCO3
A549
  IC50: 120 nM
HeLa [1]
  Activity: 28.9%
HeLa [2]
  Activity: 10.4%
HeLa [3]
  Activity: 10.9%
HeLa [4]
  Activity: 17.3%
HeLa [5]
  Activity: 14.1%
HeLa [6]
  Activity: 68.2%
P388
  IC50: 230 nM
HeLa [7]
  Activity: 29.7%
HeLa [8]
  Activity: 58.1%
HeLa [9]
  Activity: 58.9%
HeLa [10]
  Activity: 1.2%
HeLa [11]
  Activity: 10.2%
HeLa [12]
  Activity: 3.1%
HeLa [13]
  Activity: 16.2%
HeLa [14]
  Activity: 24.3%
HeLa [15]
  Activity: 44.8%
HeLa [16]
  Activity: 17.5%
HeLa [17]
  Activity: 8.1%
HeLa [18]
  Activity: 1.5%
[19]
  Selectivity index: 19
HeLa [20]
  Activity: 1.4%
HeLa [21]
  Activity: 17.5%
HeLa [22]
  Activity: 11.2%
HeLa [23]
  Activity: 50.1%
HT-29
  IC50: 12 nM
HeLa [24]
  Activity: 9.3%
HeLa [25]
  Activity: 1.7%
HeLa [26]
  Activity: 17%
HeLa [27]
  Activity: 39.3%
HeLa [28]
  Activity: 96%
HeLa [29]
  Activity: 58.7%
HeLa [30]
  Activity: 1.1%
HeLa [31]
  Activity: 80.1%
HeLa [32]
  Activity: 15.1%
HeLa [33]
  Activity: 9.7%
SK-MEL-28
  IC50: 230 nM
HeLa [34]
  Activity: 1.4%
HeLa [35]
  Activity: 47.4%
HeLa [36]
  Activity: 9.5%
HeLa [37]
  Activity: 10.1%
